# This is a sample that favours compounds with a hit; in the whole collection about 1.3% have one here.
# S1P3 antagonist: antagonists of human S1P3 receptor; Q99500; CHO S1P3 NFAT-BLA reporter, FRET fluorescence, antagonist mode; inhibition, % at 4.98 µM; 0.27% of 170,000 active;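 active means inhibition above the plate cutoff, the mean inhibition of test wells on that plate plus 3 SD, cut at about 28% in these data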;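 further: cells challenged with S1P at its EC80 of 0.8 µM; blue over green emission ratio from cleaved BLA substrate after 4 h stimulation; 0% = S1P-stimulated wells and 100% = unstimulated DMSO-only wells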
# S1P4 antagonist: blocks the human S1P4 receptor; S1P4-expressing cells, antagonist mode, reporter read-out; inhibition, % at 4.98 µM; 0.26% of 220,000 active; AID 1510; in the data active means inhibition above about 29%;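 further: 0% = wells stimulated with agonist and 100% = vehicle wells without agonist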
# Dynein transport: dynein cargo transport inhibition; 0.47% of 220,000 active; 3617.4 mouse cells, GR-EGFP nuclear translocation imaging; test concentration mostly 20 µM; stimulated with dexamethasone, 1 µM; stronger effect = lower value; z-score, hits read low;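 active means plate z-score of nuclear minus cytoplasmic receptor signal below a set negative limit, without overly bright fluorescence or cell loss, cut at about -3.5 in these data, passing the limit was not always enough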;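 further: z-score of nuclear minus cytoplasmic ring GR-EGFP intensity difference per well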
#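 Buffer or medium: tet-free, stripped-serum medium; reagent: dexamethasone at 1.0 µM final, 30 min; incubation: 48 h induction, 1 h compound, 30 min dex at 37 °C; measured by: formaldehyde fixation, Hoechst nuclear stain, 10x automated fluorescence imaging; read-out: nuclear-to-cytoplasmic GR-EGFP distribution per well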
# S1P4 ag: agonists of human S1P4 receptor | O95977 | S1P4-expressing cell line, agonist reporter assay | activation, % at 4.98 µM | 0.35% of 220,000 active; in the data active means activation above about 11%;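 further: 0% = DMSO vehicle and 100% = reference agonist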
# MDM2 E3 inh: blocks human Mdm2 ubiquitin ligase activity. Q00987. cell-based MDM2 ubiquitination luciferase reporter, 2 h; 0 = plate control, 100 = twice control, blank-subtracted. signal enhancement, % at 5 µM. 0.11% of 210,000 active. AID 1230;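 active means signal enhancement of 30% or more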;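 further: luminescence tracks abundance of the self-degrading MDM2-luciferase fusion protein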
# Target sequence (Q00987 whole entry, looked up, the tested form may be a part): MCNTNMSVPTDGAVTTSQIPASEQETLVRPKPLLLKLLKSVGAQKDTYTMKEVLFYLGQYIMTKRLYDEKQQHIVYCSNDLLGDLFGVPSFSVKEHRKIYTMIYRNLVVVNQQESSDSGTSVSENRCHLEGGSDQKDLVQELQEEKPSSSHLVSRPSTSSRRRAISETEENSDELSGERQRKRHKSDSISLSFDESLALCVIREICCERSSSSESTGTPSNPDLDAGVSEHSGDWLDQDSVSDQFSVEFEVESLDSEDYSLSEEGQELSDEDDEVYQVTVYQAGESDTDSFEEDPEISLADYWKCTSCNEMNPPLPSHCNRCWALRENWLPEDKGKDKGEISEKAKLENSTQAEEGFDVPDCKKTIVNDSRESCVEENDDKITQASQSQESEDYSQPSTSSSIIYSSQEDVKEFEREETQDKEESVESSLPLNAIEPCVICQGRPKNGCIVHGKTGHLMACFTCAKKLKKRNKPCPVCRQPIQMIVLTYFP
#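 Assay system: mammalian cells stably expressing self-ubiquitinating, self-degrading MDM2 E3–luciferase fusion. Quantity: 2000 cells in each well. Medium: DMEM culture medium. Compound dosing: single-point 5 µM. Timing: cell settling 4 h, compound treatment 2 h, both 37 °C. Technique: luciferase luminescence. Read-out basis: percent signal gain over controls, blank-subtracted. Benchmarks: plate controls and plate blanks.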
# Hsp70 activator: switches on Hsp70 transcription; HeLa Hsp70 promoter luciferase reporter, luminescence; scaled: vehicle 0, proteasome-inhibitor control 100%; activation, % at 10 µM; 0.04% of 200,000 active; AID 1203;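 active means activation above the mean across all tested compounds plus 3 SD, cutoff set per campaign, cut at about 5.5% in these data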;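 further: 100% = MG132 at 30 µM as the positive control and 0% = DMSO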
# The depositor's hits bear a star; . = not tested or not shown.
SMILES,S1P3 antagonist,S1P4 antagonist,Dynein transport,S1P4 ag,MDM2 E3 inh,Hsp70 activator
O=C(CSC1=NNC(c2ccccn2)S1)Nc1ccc(C(F)(F)F)cc1 (stereo not given),16,20,-0.3,-1,37*,.
CN(C)c1nc(N)nc(-c2nc3ccccc3s2)n1,60*,-5,-0.26,1,-19,0
CCN(CC(=O)NCc1ccc(Cl)cc1)Cc1cc(=O)n2ccsc2n1,-13,-15,-0.26,2,-1,0
COc1ccc(C2c3ccsc3CCN2C(=O)C(C)(C)C)cc1 (stereo not given),6,1,0.37,0,-5,.
COc1ccc(S(=O)(=O)n2nc(-c3cc(OC)c(OC)c(OC)c3)cc2N)cc1OC,2,1,-0.12,-1,-1,0
COc1cccc(OC)c1C(=O)NNC(=O)c1cccc(COc2ccc3c(c2)CCC3)c1,.,-12,0.76,2,31*,0
CCCCOC(=O)c1[nH]c2c(c1C)C(=O)CC(c1cc(OC)c(OC)c(OC)c1)C2 (stereo not given),52*,-5,0.4,2,-28,0
Cc1cccc2c1c1ccc3c(c1n2C)C(=O)C=CC3=O,-3,7,-1.7,1,54*,.
COc1nc(Nc2nc3ccccc3c(=O)[nH]2)nc2ccc(C)cc12,70*,-9,-0.07,-1,.,.
Cc1ccc(NC(=O)CN(C)C(=O)COc2c(Cl)cc(Cl)c3ccc(C)nc23)cc1,7,-23,-0.061,2,-6,0
O=C(/C=C/c1cccc([N+](=O)[O-])c1)N1CCOCC1,8,-24,-0.047,1,-2,0
CCOC(=O)c1c(NC(=O)c2nn(CC)cc2Br)c(C#N)cn1-c1ccccc1,59*,-16,-0.046,2,-20,0
CCN1CCc2c(sc(NC(=O)Nc3ccc(Cl)c(Cl)c3)c2C(N)=O)C1,29*,-7,-3.3,0,-5,0
COc1ccc(NC(=O)/C(C#N)=C\c2ccc(OCc3ccc(C(=O)O)cc3)c(OC)c2)cc1,-2,-89,0.76,0,30*,0
CCCCCCCCCCCCCCCC[n+]1cccc(C(=O)N(CC)CC)c1,16,2,-5.1*,1,-16,0
COc1ccc(OC)c(S(=O)(=O)n2nnc3ccccc32)c1,-18,-29,-0.2,2,-17,0
COc1ccc(S(=O)(=O)N2CCN(C)CC2)cc1C,56*,-15,-0.91,-3,-11,0
O=S(=O)(/C(=C/c1ccc(C(F)(F)F)cc1)c1nc2ccccc2[nH]1)c1ccccc1,8,92*,-2.6,-1,10,3
O=C(O)c1ccccc1C(=O)NCCc1c(C(=O)O)[nH]c2ccc(Cl)cc12,-3,12,-0.25,-1,-12,.
CCCN(CCC)Cc1cc(=O)oc2cc3c(cc12)CCC3,1,3,-1.2,-2,-8,.
O=C1NCCn2ccc(=O)cc21,-10,-47,-0.71,0,-9,.
O=C(NC(Cc1c[nH]c2ccccc12)C(=O)O)c1ccc(F)cc1 (stereo not given),-13,-15,-0.72,0,6,0
CN1CCN(C(=S)Nc2cc([N+](=O)[O-])ccc2Cl)CC1,8,-2,2,0,31*,0
Nc1ccc2c(c1)Cc1cc([N+](=O)[O-])ccc1-2,52*,20,-6.9,0,-13,0
CNC(CC(=O)c1ccc([N+](=O)[O-])cc1)C(Cl)(Cl)Cl (stereo not given),3,-4,-3.5*,0,-1,0
SMILES,S1P3 antagonist,S1P4 antagonist,Dynein transport,S1P4 ag,MDM2 E3 inh,Hsp70 activator
COc1ccc(CNc2cc(NCCCO)c([N+](=O)[O-])c3nonc23)cc1,-5,-15,-0.58,2,-8,0
O=C(CCl)Nc1ccc(N=Nc2ccccc2)cc1,12,-18,-0.82,1,11,0
CC(C)=CC1C(C(=O)Nc2ccc(Br)cn2)C1(C)C (stereo not given),71*,10,-0.57,-1,4,0
Cc1cc(C)c(C#N)c(SCC(=O)C2CC2)n1,8,-14,-0.81,2,-3,.
O=C(NNc1cccc(Cl)n1)c1ccccc1CC[N+](=O)[O-],-8,18,-0.72,-1,-16,0
CC(=O)OC1COC(OC2C(O)C(C)OC(OC3C(OC4CCC5(C)C(CCC6(C)C5CC=C5C7CC(C)(C)CCC7(C(=O)O)CCC56C)C4(C)CO)OCC(O)C3O)C2O)C(O)C1OC(C)=O (stereo not given),15,15,-5.3*,2,2,-1
COc1cc(NC(=O)c2ccnc(N)c2)cc(C(=O)Nc2cccc(C(F)(F)F)c2)c1,.,.,-0.52,.,7,.
CN(C)c1cc(C(F)(F)F)nc(-c2ccccn2)n1,.,-20,-0.54,-1,31*,0
COc1ccc2c(c1)CCc1c(C(=O)NCc3cccnc3)noc1-2,70*,-9,-0.047,0,-22,0
CCc1ccc(S(=O)(=O)/N=C2/C=C(Sc3ncn[nH]3)C(=O)c3ccccc32)cc1,-7,-33,-6.7*,4,15,0
CN(CCC#N)C(=O)CC1(Cc2ccccc2)CCOC(C)(C)C1 (stereo not given),7,1,1.5,0,-41,.
CC(C)CCN1CCN(Cc2cccs2)CC1CCO (stereo not given),-8,-19,0.19,-1,-18,0
CC1C/C(=C\c2cccnc2)C(=O)/C(=C/c2cccnc2)C1 (stereo not given),1,4,-6.4*,-2,-18,110*
CCOc1ccc(-c2nnn(CC(=O)NCc3ccco3)n2)cc1,22,-10,-0.79,1,17,0
CCCCOc1ccc(S(=O)(=O)Nc2cc(OC)ccc2OC)cc1,55*,-4,-0.12,-2,-31,0
CC1=CC(=C(C#N)c2nc3ccccc3s2)C=C(C)N1Cc1ccco1,56*,-10,-0.86,2,-21,0
COc1ccc(/C=N/NC(=O)c2ccccc2O)cc1Cn1nnc2ccccc21,-10,-10,-0.23,0,-7,.
CC(C)NS(=O)(=O)c1ccc(CCC(=O)N2CCCCC2)cc1,-7,8,1.2,1,-6,0
Cc1c(C(=O)OCCOC(C)C)[nH]c2c1C(=O)CC(c1ccco1)C2 (stereo not given),54*,15,-0.41,-1,-6,1
O=C1C=C(O)c2cccc(O)c2C1=O,.,.,-0.67,.,-21,.
COc1ccccc1N1CCN(C(c2ccc(C)cc2)c2nnnn2C(C)C)CC1 (stereo not given),32,-8,-0.38,2,38*,0
Cc1ccc(C)c(C(=O)CN2C(=O)CCC2=O)c1,75*,8,0.54,0,0,0
O=C(Oc1ccccc1OC(=O)N1CCOCC1)N1CCOCC1,-3,-10,-0.14,-2,-2,0
